According to ChEMBL document CHEMBL4118079, “Discovery of novel naphthoquinone derivatives as inhibitors of the tumor cell specific M2 isoform of pyruvate kinase” (Eur J Med Chem, 2017):

Columns and labels:
Pyruvate kinase PKM [1] = target: T1, Pyruvate kinase PKM (Homo sapiens, UniProt P14618); assay: Inhibition of recombinant human N-terminal His-tagged PKM2 expressed in Escherichia coli BL21 preincubated for 15 mins followed by PEP/NADH addition measured at 30 secs interval for 3 to 6 mins by fluorescent PK-LDH assay
Summary of the method: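 Human PKM2 with an N-terminal His tag, expressed in E. coli BL21 and Ni-agarose purified. Enzyme and compound preincubated 15 min in 50 mM Tris–HCl pH 7.5, 10 mM KCl, 5 mM MgCl2. NADH fluorescence read kinetically every 30 s for 3–6 min. IC50.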

NCI-H1299 [2] = assay: Antiproliferative activity against human NCI-H1299 cells after 48 hrs by MTS assay; format: functional, cell-based; settings: NCI-H1299, 48 h
Summary of the method: (§1)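 Cells kept in RPMI 1640 with 9% FBS at 37°C, 5% CO2. 5000 cells/well seeded, left 12 h, then exposed to a range of compound concentrations or DMSO (negative control) for 48 h. MTS added, 3 h at 37°C, absorbance read at 490 nm. IC50 ± SD.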

HCT-116 [3] = assay: Antiproliferative activity against human HCT116 cells after 48 hrs by MTS assay; format: functional, cell-based; settings: HCT-116, 48 h; summary of the method: as §1
HeLa [4] = assay: Antiproliferative activity against human HeLa cells after 48 hrs by MTS assay; format: functional, cell-based; summary of the method: as §1
HCT-116 [5] = assay: Antiproliferative activity against human HCT116 cells assessed as cell viability at 0.313 uM after 48 hrs by MTS assay relative to control; format: functional; settings: HCT-116, 48 h, read-out: Activity
[6] = Selectivity index, ratio of IC50 for human BEAS2B cells to IC50 for human NCI-H1299 cells; format: toxicity; settings: BEAS2B cells and NCI-H1299 cells, read-out: Ratio IC50
HeLa [7] = assay: Antiproliferative activity against human HeLa cells assessed as cell viability at 0.156 uM after 48 hrs by MTS assay relative to control; format: functional; settings: read-out: Activity
Pyruvate kinase PKLR = Pyruvate kinase PKLR (Homo sapiens, UniProt P30613); assay: Inhibition of recombinant human N-terminal His-tagged PKL expressed in Escherichia coli preincubated for 15 mins followed by PEP/NADH addition measured at 30 secs interval for 3 to 6 mins by fluorescent PK-LDH assay
HCT-116 [8] = assay: Antiproliferative activity against human HCT116 cells assessed as cell viability at 0.625 uM after 48 hrs by MTS assay relative to control; format: functional; settings: HCT-116, 48 h, read-out: Activity
HeLa [9] = assay: Antiproliferative activity against human HeLa cells assessed as cell viability at 0.313 uM after 48 hrs by MTS assay relative to control; format: functional; settings: read-out: Activity
NCI-H1299 [10] = assay: Antiproliferative activity against human NCI-H1299 cells after 48 hrs in presence of PKM2 activator FBP by MTS assay; format: functional, cell-based; settings: NCI-H1299, 48 h
Summary of the method: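 H1299 cells in RPMI 1640 with 9% FBS at 37°C, 5% CO2. 5000 cells/well, 12 h attachment, then 48 h treatment at graded concentrations with FBP (100 µM) added. MTS read-out (3 h, 37°C, A490). IC50 ± SD.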

HeLa [11] = assay: Antiproliferative activity against human HeLa cells assessed as cell viability at 0.078 uM after 48 hrs by MTS assay relative to control; format: functional; settings: read-out: Activity
Pyruvate kinase PKM [12] = target: T1, Pyruvate kinase PKM; assay: Inhibition of recombinant human N-terminal His-tagged PKM1 expressed in Escherichia coli BL21 preincubated for 15 mins followed by PEP/NADH addition measured at 30 secs interval for 3 to 6 mins by fluorescent PK-LDH assay
Summary of the method: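 Human PKM1 with an N-terminal His tag, expressed in E. coli BL21 and Ni-agarose purified. Activity measured by PK–LDH coupling, with pyruvate formation tracked as NADH depletion by fluorescence in kinetic mode. IC50.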
Target sequence in this assay (P14618 whole entry): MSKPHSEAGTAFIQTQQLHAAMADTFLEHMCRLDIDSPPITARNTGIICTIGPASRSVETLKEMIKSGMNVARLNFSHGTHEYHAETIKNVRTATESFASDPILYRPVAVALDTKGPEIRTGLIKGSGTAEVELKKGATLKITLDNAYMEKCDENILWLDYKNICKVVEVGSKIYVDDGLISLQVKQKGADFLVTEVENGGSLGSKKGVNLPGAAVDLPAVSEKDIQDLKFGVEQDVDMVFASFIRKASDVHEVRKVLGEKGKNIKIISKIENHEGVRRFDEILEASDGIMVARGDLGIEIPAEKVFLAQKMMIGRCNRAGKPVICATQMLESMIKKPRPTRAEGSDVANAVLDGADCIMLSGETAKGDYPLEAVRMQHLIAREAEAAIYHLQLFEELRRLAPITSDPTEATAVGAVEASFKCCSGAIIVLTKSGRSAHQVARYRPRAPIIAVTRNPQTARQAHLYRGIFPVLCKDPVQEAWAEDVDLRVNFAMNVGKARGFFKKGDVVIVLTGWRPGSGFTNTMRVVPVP

HCT-116 [13] = assay: Antiproliferative activity against human HCT116 cells assessed as cell viability at 0.078 uM after 48 hrs by MTS assay relative to control; format: functional; settings: HCT-116, 48 h, read-out: Activity
HeLa [14] = assay: Antiproliferative activity against human HeLa cells assessed as cell viability at 0.625 uM after 48 hrs by MTS assay relative to control; format: functional; settings: read-out: Activity
Homo sapiens [15] = species on record: Homo sapiens; assay: Selectivity ratio of IC50 for recombinant human N-terminal His-tagged PKM1 expressed in Escherichia coli BL21 to IC50 for recombinant human N-terminal His-tagged PKM2 expressed in Escherichia coli BL21
HCT-116 [16] = assay: Antiproliferative activity against human HCT116 cells assessed as cell viability at 0.156 uM after 48 hrs by MTS assay relative to control; format: functional; settings: HCT-116, 48 h, read-out: Activity
BEAS-2B = assay: Cytotoxicity against human BEAS2B cells assessed as reduction in cell viability after 48 hrs by MTS assay; format: cell-based; summary of the method: as §1
Homo sapiens [17] = species on record: Homo sapiens; assay: Selectivity ratio of IC50 for recombinant human N-terminal His-tagged PKL expressed in Escherichia coli to IC50 for recombinant human N-terminal His-tagged PKM2 expressed in Escherichia coli BL21

Chain of Pyruvate kinase PKLR (P30613 whole entry): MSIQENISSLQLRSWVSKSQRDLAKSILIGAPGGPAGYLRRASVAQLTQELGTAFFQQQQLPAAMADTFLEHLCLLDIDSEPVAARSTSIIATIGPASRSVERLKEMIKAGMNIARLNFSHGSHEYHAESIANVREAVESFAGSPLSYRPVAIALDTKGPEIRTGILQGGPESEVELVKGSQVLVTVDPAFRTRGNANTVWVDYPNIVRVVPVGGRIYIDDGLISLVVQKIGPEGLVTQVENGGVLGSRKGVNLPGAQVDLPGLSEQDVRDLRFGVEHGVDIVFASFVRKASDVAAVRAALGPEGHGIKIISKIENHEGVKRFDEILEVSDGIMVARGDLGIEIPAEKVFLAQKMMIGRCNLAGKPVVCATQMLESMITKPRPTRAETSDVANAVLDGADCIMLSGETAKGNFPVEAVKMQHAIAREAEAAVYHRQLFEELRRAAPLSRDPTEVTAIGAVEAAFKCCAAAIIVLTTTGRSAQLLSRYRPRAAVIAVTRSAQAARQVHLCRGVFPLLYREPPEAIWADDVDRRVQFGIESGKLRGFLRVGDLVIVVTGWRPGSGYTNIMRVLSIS

Row | SMILES | IC50 (Pyruvate kinase PKM [1]) [µM] | IC50 (NCI-H1299 [2]) [µM] | IC50 (HCT-116 [3]) [µM] | IC50 (HeLa [4]) [µM] | further results
1 | CC(=O)N1CCN(C(=S)SC2=C(C)C(=O)c3ccccc3C2=O)CC1 | > 20 | 6.61 | 4.95 | 10.6 | –
2 | CC1=C(CSC(=S)N2CCCCC2)C(=O)c2ccccc2C1=O | – | 1.56 | 0.18 | 0.29 | viability at 0.313 µM (HCT-116 [5]): 20.7%; inhibition (Pyruvate kinase PKM [1]): Dose-dependent effect; selectivity ratio [6]: 11.8; viability at 0.156 µM (HeLa [7]): 95.8%; IC50 (Pyruvate kinase PKLR): 8.2 µM; viability at 0.625 µM (HCT-116 [8]): 6.9%; viability at 0.313 µM (HeLa [9]): 21.1%; IC50 (NCI-H1299 [10]): 2.01 µM; viability at 0.078 µM (HeLa [11]): 99%; IC50 (Pyruvate kinase PKM [12]): 16.7 µM; viability at 0.078 µM (HCT-116 [13]): 92.5%; viability at 0.625 µM (HeLa [14]): 4.8%; Ratio IC50 (Homo sapiens [15]): 5.7; viability at 0.156 µM (HCT-116 [16]): 62.3%; IC50 (BEAS-2B): 18.5 µM; Ratio IC50 (Homo sapiens [17]): 2.8
3 | CC1=C(CSC(=S)NCc2cccnc2)C(=O)c2ccccc2C1=O | > 20 | 1.08 | 0.18 | 0.38 | –
4 | CCCN(CCC)C(=S)SCc1cc(OC)c2ccccc2c1OC | 15.7 | > 20 | > 20 | > 20 | –
5 | CC1=C(CSC(=S)N(CCO)CCO)C(=O)c2ccccc2C1=O | > 20 | 1.95 | 2.23 | 4.8 | –
6 | C=CCN(CC=C)C(=S)SCC1=C(C)C(=O)c2ccccc2C1=O | 14.1 | 3.2 | 2.17 | 1.16 | –
7 | CCCN(CCC)C(=S)SC1=C(C)C(=O)c2ccccc2C1=O | 9.98 | 15.6 | 4.3 | > 20 | –
8 | CCCN(CCC)C(=S)SCC1=C(C)C(=O)c2ccccc2C1=O | 6.79 | 4.23 | 6 | 12.1 | –
9 | CNC(=S)SCC1=C(C)C(=O)c2ccccc2C1=O | > 20 | 5.39 | 4.59 | 8.36 | –
10 | O=C1C=C(CSC(=S)N2CCN(c3ccccc3)CC2)C(=O)c2ccccc21 | 1.4 | 8.71 | > 20 | > 20 | inhibition (Pyruvate kinase PKM [1]): Dose-dependent effect; IC50 (Pyruvate kinase PKLR): 3.8 µM; IC50 (Pyruvate kinase PKM [12]): 6.26 µM; Ratio IC50 (Homo sapiens [15]): 4.5; Ratio IC50 (Homo sapiens [17]): 2.7
11 | CC1=C(CSC(=S)NCc2ccncc2)C(=O)c2ccccc2C1=O | > 20 | 0.67 | 0.59 | 0.5 | –
12 | CCCCN(CCCC)C(=S)SCC1=C(C)C(=O)c2ccccc2C1=O | 4.57 | 6.41 | 10.9 | 18.5 | –
13 | CC(=O)N1CCN(C(=S)SCC2=C(C)C(=O)c3ccccc3C2=O)CC1 | > 20 | 4.68 | 2.08 | 3.52 | –
14 | CCN(CC)C(=S)SCC1=CC(=O)c2ccccc2C1=O | 2.58 | 1.9 | 1.82 | 0.51 | –
15 | CC1=C(CSC(=S)NCc2ccccn2)C(=O)c2ccccc2C1=O | > 20 | 4.49 | 5.42 | 6.77 | –
16 | CC1=C(SC(=S)N2CCCCC2)C(=O)c2ccccc2C1=O | 4.93 | 10.2 | 3.55 | 1.29 | –
17 | CC1=C(CSC(=S)N2CCN(C(C)C)CC2)C(=O)c2ccccc2C1=O | > 20 | 4.06 | 1.97 | 2.19 | –
